# The list is not random: actives were taken first. Their share in the collection is about 2.8%.
# Yeast lifespan up – extends the lifespan of yeast; AID 775; inhibition of the nicotinamide effect, % at 10 µM; S. cerevisiae growth with nicotinamide, OD615; deaD strain in restrictive glucose medium; 0.68% of 130,000 active;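 active = inhibition above a set limit, placed 3 SD over the median of all compounds, cut at about 26% in these data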;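 also: 0% = nicotinamide-treated wells and 100% = cells grown without nicotinamide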
#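 Assay system: engineered S. cerevisiae DeaD replicative-lifespan strain, galactose-grown log-phase cells; medium: restrictive CSMM-D dextrose medium; also added: nicotinamide, 1.5 mM, co-present with compound; schedule: 48 h compound exposure at 30 °C, humidified; detection: absorbance at 615 nm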
# RAM inhibit – blocks the yeast RAM network; S. cerevisiae dse1pr::URA3 reporter, 5-FOA growth OD615, 2 d; analog-sensitive cbk1-as2 kinase mutant strain; inhibition, % at 50 µM; 1.8% of 190,000 active;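 active = inhibition above a set limit, 3 SD over mean compound inhibition, cut at about 8.4% in these data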;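 also: 0% = DMSO-only wells with no growth and 100% = 10 µM 1-NA-PP1 full growth; inhibition rescues growth on 5-FOA so higher OD means more RAM inhibition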
# TNAP inh hi DEA – blocks human TNAP under high phosphate acceptor concentration | purified TNAP, CDP-star luminescence, 1 M DEA | inhibition, % at 20 µM | 0.03% of 200,000 active | P05186;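 active = over 50% inhibition of tissue-nonspecific alkaline phosphatase at 20 µM in the single-dose screen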;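 also: plate controls were DMSO wells for no effect and EDTA-quenched wells as full inhibition for full effect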
# Target sequence (P05186 whole entry, looked up): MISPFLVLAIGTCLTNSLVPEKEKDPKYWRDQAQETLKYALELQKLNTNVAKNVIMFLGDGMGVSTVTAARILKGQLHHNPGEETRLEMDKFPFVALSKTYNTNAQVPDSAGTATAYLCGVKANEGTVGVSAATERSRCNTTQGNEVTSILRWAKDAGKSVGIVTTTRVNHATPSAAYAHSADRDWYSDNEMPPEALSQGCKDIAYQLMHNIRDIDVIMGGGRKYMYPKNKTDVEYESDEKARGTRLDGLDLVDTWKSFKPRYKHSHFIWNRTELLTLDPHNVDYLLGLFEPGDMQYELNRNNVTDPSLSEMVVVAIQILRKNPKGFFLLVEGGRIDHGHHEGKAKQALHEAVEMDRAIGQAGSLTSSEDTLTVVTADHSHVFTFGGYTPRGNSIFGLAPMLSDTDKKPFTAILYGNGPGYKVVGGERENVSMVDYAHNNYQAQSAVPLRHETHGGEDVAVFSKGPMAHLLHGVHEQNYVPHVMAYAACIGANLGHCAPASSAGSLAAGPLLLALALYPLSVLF
# TNAP act hiacc – activators of human TNAP at high phosphate acceptor concentration. activation factor at 20 µM. 200,000 tested, under 10 active. purified TNAP, CDP-star luminescence, 1 M DEA, 30 min; stronger effect = higher value; 0 = EDTA background, 1 = DMSO-only activity;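 active = activation factor at least 2 at 20 µM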
#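 Dosing: 20 µM single point. System: human TNAP. Amount: TNAP 1/800 final. Incubation: 30 min, room temperature. Read-out: TNAP activation factor scaled between EDTA and DMSO control wells. Signal: luminescence from CDP-star hydrolysis. Medium: 1 M DEA, pH 9.8, Mg2+, Zn2+. Control set: EDTA negative control, DMSO positive control.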
# TNAP inh noacc – inhibitors of human TNAP without phosphate acceptor | AID 1012 | purified TNAP, CDP-star luminescence, 30 min | 0.26% of 200,000 active | P05186 | inhibition, % at 20 µM;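 active = tissue-nonspecific alkaline phosphatase inhibition above about 50% at 20 µM in the single-dose screen, limit read from the data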;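 also: 0% = DMSO negative control and 100% = EDTA positive control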
# Yeast growth inh – reduces growth of yeast BB579 in restrictive medium; S. cerevisiae BB579 growth, OD615, 48 h; inhibition, % at 10 µM; 0.51% of 140,000 active; AID 804;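 active = inhibition above a set limit, 3 SD over the mean compound inhibition, cut at about 44% in these data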
#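 Assay system: S. cerevisiae DeaD strain BB579 yeast. Medium: CSMM-D restrictive synthetic medium containing dextrose (glucose). Times: 4 h cell preincubation, 48 h compound exposure, 30 °C humidified. Signal: OD615 turbidity measurement. Benchmarks: positive control amphotericin B 10 µg/mL.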
# The depositor's hits bear a star; i = inactive; x = no result shown.
SMILES,Yeast lifespan up,RAM inhibit,TNAP inh hi DEA,TNAP act hiacc,TNAP inh noacc,Yeast growth inh
CCC(=O)N(Cc1ccco1)c1nc(-c2ccccc2)cs1,-12.3,1.8,-7.2,1.1,-3.6,-4.4
Cc1cc(NN)nc(NS(=O)(=O)c2ccccc2)n1,x,-0.2,-6.1,1.1,50.5*,x
COc1ccc(C(=O)OCn2nnc3ccccc3c2=O)cc1OC,-23.3,8.8*,-4.0,1,13.0,-25.6
CC[n+]1c(/C=C/c2c[nH]c3ccccc23)ccc2cc(C)ccc21,x,0.4,60.7*,0.4,59.5*,x
COc1ccc(CN(C#N)c2nc(SC)nc(N(C)C)n2)cc1,-6.9,10.9*,-9.1,1.1,-6.1,-31.0
Cc1cc(C(=O)COc2ccccc2C(N)=O)c(C)n1C1CC1,x,1.9,-2.3,1,-9.7,x
O=c1c(-c2nnc(SCc3ccc(Cl)cc3)o2)cccn1Cc1ccccc1,5.7,6.5,-2.7,1,-3.2,-97.8
O=C(CN(Cc1ccccc1)C(=O)CSc1nnc(COc2ccccc2)o1)NC1CCCC1,x,8.6*,-4.7,1,-15.0,-29.7
O=C(/C(=C\c1ccccc1)c1nc2ccccc2[nH]1)c1ccc(Cl)cc1,6.6,1.0,-1.7,1,-14.7,-44.5
CCOC(=O)c1cccc(P(C)(C)=O)c1,3.3,3.0,-2.5,1,-17.2,-24.9
CCN(CC)S(=O)(=O)c1ccc(OC)c(NC(=O)CSc2cc(Cl)ccc2Cl)c1,3.9,9.2*,-8.2,1.1,-13.2,-35.0
CCn1c(=O)c(C(=O)Nn2c(C)nc3ccccc3c2=O)c(O)c2ccccc21,-22.5,0.2,0.2,1,9.5,99.3*
CSc1cccc(NC(=O)/C=C/c2cccc(Cl)c2)c1,-4.1,9.1*,-1.0,1,-1.9,-47.8
CC1CCCC(C)N1C(=C(Cl)Cl)C(=C1SCCS1)[N+](=O)[O-] (stereo unspecified),x,8.8*,3.9,1,-1.7,x
O=C1NC(c2ccccc2)C(C(=O)c2cccs2)C(O)(C(F)(F)F)N1 (stereo unspecified),-7.0,-0.7,-6.5,1.1,-11.8,-30.9
N/C(=N\OC(=O)Nc1ccc(Cl)cc1)c1ncc(C(F)(F)F)cc1Cl,-8.3,0.6,-8.1,1.1,-12.1,-54.3
CN1CCN(C2=Cc3ccccc3Sc3cc(F)c(F)cc32)CC1,x,1.7,3.6,1,-2.1,1.5
Cc1ccc(-n2nnnc2SCc2nnc(-c3ccccc3Br)o2)cc1,-9.6,10.1*,-6.5,1.1,-8.2,-91.2
O=C(CN(Cc1cccs1)C(=O)c1csnn1)NC1CCCC1,x,1.0,-3.9,1,-9.9,-17.9
O=C(Oc1ccc2c(-c3ccccc3)cc(=O)oc2c1)C1CCCCC1,-10.7,9.3*,-5.2,1.1,-7.3,-30.3
COc1ccc(Cl)cc1NC(=O)CN(C)CC(=O)Nc1ccccc1N1CCOCC1,x,0.5,-1.9,1,4.0,x
CC1(C)Cc2c(c(N3CCOCC3)nc3sc4c(NCc5ccccc5)nnnc4c23)CS1,-6.8,8.7*,-6.2,1.1,5.0,-61.7
CCc1nc2ccccc2n1Cc1ccccc1F,x,0.6,0.3,1,-2.0,x
CC(C)c1nc(SCC(=O)NCc2ccccc2)n[nH]1,-4.7,-0.2,-2.2,1,-2.9,-19.4
S=c1nc(-c2csc3c2CCCC3)[nH][nH]1,x,0.0,0.0,1,-14.6,x
SMILES,Yeast lifespan up,RAM inhibit,TNAP inh hi DEA,TNAP act hiacc,TNAP inh noacc,Yeast growth inh
CC(NC(=O)Cc1ccccc1)c1cc2c(cc1Br)OCCCO2 (stereo unspecified),1.8,0.9,2.7,1,-1.8,-3.4
CCN1/C(=C/C=C/c2oc3ccc4ccccc4c3[n+]2CC)Oc2ccc3ccccc3c21,x,1.0,-96.1,2*,i,x
N#CCC(=O)Nc1ccc(C(=O)OCC(=O)Nc2ccccc2Sc2ccccc2)cc1,x,8.4*,-2.3,1,-5.6,x
COn1c(SCc2ccc(C)cc2C)nc2ccccc2c1=O,-17.4,9.2*,-5.1,1.1,4.6,-10.3
CCOC(=O)c1sc(NC(=O)CN(CC)CC)c(C(=O)OCC)c1C,28.0*,0.9,-3.1,1,-13.7,-2.9
O=S(=O)(c1ccccc1)N(CC(O)Cn1c2ccccc2c2ccccc21)c1ccccc1 (stereo unspecified),-5.7,3.7,-7.7,1.1,-13.4,-31.0
N#Cc1c(N)nc(SCC(=O)C23CC4CC(CC(C4)C2)C3)c(C#N)c1-c1ccc(Cl)cc1,-3.6,4.6,-8.7,1.1,2.7,-51.4
CC(C)NC(=S)N/N=C1\CCCCC1C1CCCCC1 (stereo unspecified),-12.9,0.8,-5.4,1.1,-6.7,32.6
C/C(=N\NC(=O)c1ccc(CSc2cccc3cccnc23)cc1)C1CCCCC1,-4.3,0.8,-1.9,1,-5.1,70.7*
CC(=O)Nc1cc(-c2ccc(F)cc2)[nH]n1,x,1.5,2.4,1,90.7*,x
CC(=O)c1ccc(NC(=O)C2C3C=CC(C3=C(c3ccccc3)c3ccccc3)C2C(=O)O)cc1 (stereo unspecified),x,10.3*,-5.9,1.1,-10.5,x
Cc1c(Cl)ccc2c1NC(=O)[C@]21N[C@@H](Cc2ccccc2)[C@H]2C(=O)N(c3ccc(F)cc3)C(=O)[C@H]21,5.5,8.5*,0.8,1,10.3,-78.5
CCOc1ccc(-c2[nH]ncc2Oc2ccccc2OC)c(O)c1,-11.6,1.2,-2.4,1,-12.1,-15.9
COc1ccccc1OCCOc1ccc(C(=O)c2ccccc2)cc1,-5.8,10.0*,0.3,1,-9.4,-11.0
COC(=O)C1=C(N)OC2=C(C(=O)CC(C)(C)C2)C1c1cccs1 (stereo unspecified),35.2*,3.6,-8.9,1.1,-6.4,-49.4
Cc1ccc(NC(=O)c2sc3nc(CCl)[nH]c(=O)c3c2C)c(C)c1,x,0.8,-6.0,1.1,-14.6,x
O=C(Cc1ccccc1)NN1C(=O)C2C3C=CC(C3)[C@@H]2C1=O (stereo partly specified),1.6,0.7,0.8,1,-14.0,-27.4
Cc1ccc(NC(=S)Nc2ccc(OC(F)F)c(Cl)c2)cc1F,x,3.7,-1.4,1,-4.3,x
O=C(/C=C/c1ccccc1)NC(NC(=S)Nc1cccc(O)c1)C(Cl)(Cl)Cl (stereo unspecified),0.4,5.8,-1.3,1,-11.9,-23.5
COc1ccc(NC(=O)O/N=C2/CCCc3ccc(OC)cc32)cc1,-3.2,2.6,-5.8,1.1,-13.3,-9.8
Cc1ccc(S(=O)(=O)N(Cc2ccc(Cl)cc2)c2ccccc2C(=O)NCc2ccco2)cc1,13.3,8.9*,0.1,1,-10.4,-30.4
Cc1ccc(-n2nnnc2SCC(=O)NC2CCCc3ccccc32)c(C)c1 (stereo unspecified),-1.9,8.5*,0.9,1,-1.7,-47.5
Cc1ncc(CCl)c2c1OC(C)(C)OC2,x,0.1,-3.6,1,-11.0,-41.1
